Data reported in ChEMBL document CHEMBL1933058, “5-(2-amino-pyrimidin-4-yl)-1H-pyrrole and 2-(2-amino-pyrimidin-4-yl)-1,5,6,7-tetrahydro-pyrrolo[3,2-c]pyridin-4-one derivatives as new classes of selective and orally available Polo-like kinase 1 inhibitors” (Bioorg Med Chem Lett, 2012).

Assays:
[1] = AUC (0 to infinity) in Nu/Nu Balb Harlan mouse at 10 mg/kg, iv; assay type: ADME, organism-based; design: time infinity, dose 10 mg/kg, route intravenous; conditions: plasma
In short: (§1)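 Male Balb Nu/Nu mice (Harlan) received a single 10 mg/kg intravenous dose, n = 3 animals per study. Vehicle was either trifluoroacetate salt in dextrose or free base in 50% PEG 400/glucosate, depending on compound. Parameters were reported as mean ± standard deviation.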

[2] = Clearance in Nu/Nu Balb Harlan mouse at 10 mg/kg, iv; assay type: ADME, organism-based; design: dose 10 mg/kg, route intravenous; conditions: in vivo; in short: as §1
[3] = Volume of distribution at steady state in Nu/Nu Balb Harlan mouse at 10 mg/kg, iv; assay type: ADME, organism-based; design: dose 10 mg/kg, route intravenous; conditions: in vivo, read-out: Vdss
[4] = Half life in Nu/Nu Balb Harlan mouse at 10 mg/kg, iv; assay type: ADME, organism-based; design: dose 10 mg/kg, route intravenous; conditions: in vivo; in short: as §1
[5] = Cmax in Nu/Nu Balb Harlan mouse at 10 mg/kg, po; assay type: ADME, organism-based; design: dose 10 mg/kg, route oral; conditions: in vivo
[6] = AUC (0 to infinity) in Nu/Nu Balb Harlan mouse at 10 mg/kg, po; assay type: ADME, organism-based; design: time infinity, dose 10 mg/kg, route oral; conditions: plasma
[7] = Terminal half life in Nu/Nu Balb Harlan mouse at 10 mg/kg, po; assay type: ADME, organism-based; design: dose 10 mg/kg, route oral; conditions: in vivo, read-out: beta t1/2 (converted)
[8] = Oral bioavailability in Nu/Nu Balb Harlan mouse at 10 mg/kg; assay type: ADME, organism-based; conditions: in vivo
[9] = biological target: Serine/threonine-protein kinase PLK1 (Homo sapiens, UniProt P53350); test: Inhibition of PLK1
[10] = biological target: Serine/threonine-protein kinase PLK2 (Homo sapiens, UniProt Q9NYY3); test: Inhibition of PLK2
[11] = biological target: Serine/threonine-protein kinase PLK3 (Homo sapiens, UniProt Q9H4B4); test: Inhibition of PLK3
[12] = biological target: Cyclin-dependent kinase 2/cyclin A (Homo sapiens, UniProt P24941); test: Inhibition of CDK2/cyclin A; assay type: protein-complex assay
Aurora kinase A = biological target: T1, Aurora kinase A (Homo sapiens, UniProt O14965); test: Inhibition of Aurora-A
T1 sequence (O14965 whole entry): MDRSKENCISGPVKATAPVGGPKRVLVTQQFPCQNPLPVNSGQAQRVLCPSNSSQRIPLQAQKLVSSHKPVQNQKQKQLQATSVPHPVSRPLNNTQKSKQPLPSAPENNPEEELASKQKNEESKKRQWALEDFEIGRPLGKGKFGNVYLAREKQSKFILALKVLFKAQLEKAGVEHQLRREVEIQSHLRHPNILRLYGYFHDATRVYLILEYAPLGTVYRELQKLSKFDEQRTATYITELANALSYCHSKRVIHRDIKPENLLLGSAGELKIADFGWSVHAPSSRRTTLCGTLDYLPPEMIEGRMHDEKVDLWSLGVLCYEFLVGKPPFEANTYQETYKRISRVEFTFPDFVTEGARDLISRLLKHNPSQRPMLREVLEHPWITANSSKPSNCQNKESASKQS

A2780 = test: Antiproliferative activity against human A2780 cells; assay type: functional, cell-based

Chain of Serine/threonine-protein kinase PLK3 (Q9H4B4 whole entry): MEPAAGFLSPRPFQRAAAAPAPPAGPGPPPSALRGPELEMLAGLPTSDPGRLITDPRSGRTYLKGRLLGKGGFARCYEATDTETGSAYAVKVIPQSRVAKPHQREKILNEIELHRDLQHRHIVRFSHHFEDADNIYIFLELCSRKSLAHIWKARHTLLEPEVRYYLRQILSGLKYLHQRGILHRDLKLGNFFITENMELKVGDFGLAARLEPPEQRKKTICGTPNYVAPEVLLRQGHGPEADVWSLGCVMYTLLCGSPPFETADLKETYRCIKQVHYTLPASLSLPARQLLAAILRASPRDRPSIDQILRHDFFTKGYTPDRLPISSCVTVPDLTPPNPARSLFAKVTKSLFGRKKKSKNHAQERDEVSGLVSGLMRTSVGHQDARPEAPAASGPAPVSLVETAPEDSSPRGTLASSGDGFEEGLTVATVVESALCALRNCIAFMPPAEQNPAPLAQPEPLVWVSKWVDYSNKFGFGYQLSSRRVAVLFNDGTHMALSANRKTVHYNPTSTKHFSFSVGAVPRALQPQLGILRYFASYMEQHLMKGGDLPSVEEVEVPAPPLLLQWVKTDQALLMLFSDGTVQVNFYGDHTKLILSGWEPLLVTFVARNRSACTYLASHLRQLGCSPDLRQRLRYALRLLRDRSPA
Chain of Serine/threonine-protein kinase PLK1 (P53350 whole entry): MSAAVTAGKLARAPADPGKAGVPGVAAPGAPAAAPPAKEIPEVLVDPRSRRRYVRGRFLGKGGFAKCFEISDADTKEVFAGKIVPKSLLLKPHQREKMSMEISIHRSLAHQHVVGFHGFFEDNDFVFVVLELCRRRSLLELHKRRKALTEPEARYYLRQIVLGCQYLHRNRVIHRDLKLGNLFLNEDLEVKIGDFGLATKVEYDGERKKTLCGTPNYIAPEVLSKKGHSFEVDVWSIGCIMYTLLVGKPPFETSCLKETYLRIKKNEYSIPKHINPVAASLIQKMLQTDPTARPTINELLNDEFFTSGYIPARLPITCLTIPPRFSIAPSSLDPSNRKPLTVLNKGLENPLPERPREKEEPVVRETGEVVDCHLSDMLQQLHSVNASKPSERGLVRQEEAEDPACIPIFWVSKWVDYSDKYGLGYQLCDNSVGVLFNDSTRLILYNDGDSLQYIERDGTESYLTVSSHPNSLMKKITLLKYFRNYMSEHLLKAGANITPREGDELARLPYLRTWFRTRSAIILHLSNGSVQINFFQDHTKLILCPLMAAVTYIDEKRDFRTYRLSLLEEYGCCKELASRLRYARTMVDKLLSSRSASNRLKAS
Chain of Serine/threonine-protein kinase PLK2 (Q9NYY3 whole entry): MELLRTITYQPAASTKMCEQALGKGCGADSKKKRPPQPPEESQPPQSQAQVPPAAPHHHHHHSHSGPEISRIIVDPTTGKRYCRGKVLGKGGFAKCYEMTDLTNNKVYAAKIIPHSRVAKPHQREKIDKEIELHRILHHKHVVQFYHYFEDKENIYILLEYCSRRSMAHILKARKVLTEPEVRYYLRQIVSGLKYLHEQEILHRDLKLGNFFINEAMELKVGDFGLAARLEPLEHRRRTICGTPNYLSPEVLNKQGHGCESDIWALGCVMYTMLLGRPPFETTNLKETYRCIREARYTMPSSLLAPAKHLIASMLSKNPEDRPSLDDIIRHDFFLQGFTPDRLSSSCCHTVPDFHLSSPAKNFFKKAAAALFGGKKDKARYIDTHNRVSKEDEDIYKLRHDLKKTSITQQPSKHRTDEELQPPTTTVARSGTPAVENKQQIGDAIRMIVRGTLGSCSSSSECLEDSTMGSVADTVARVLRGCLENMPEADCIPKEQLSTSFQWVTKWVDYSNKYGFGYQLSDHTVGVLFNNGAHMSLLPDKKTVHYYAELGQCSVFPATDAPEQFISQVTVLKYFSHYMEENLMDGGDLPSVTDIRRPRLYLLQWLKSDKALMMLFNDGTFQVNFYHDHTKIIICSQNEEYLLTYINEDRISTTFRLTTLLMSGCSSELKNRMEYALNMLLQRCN

| AUC(0-inf) [1] [µM·h] | clearance [2] [mL/min/kg] | Vd [3] [L/kg] | half-life [4] [min] | Cmax [5] [nM] | AUC(0-inf) [6] [µM·h] | half-life [7] [min] | bioavailability [8] [%] | IC50 [9] [nM] | IC50 [10] [µM] | IC50 [11] [µM] | IC50 [12] [µM] | IC50 (Aurora kinase A) [µM] | IC50 (A2780) [µM] | Structure (SMILES) |
| --- | --- | --- | --- | --- | --- | --- | --- | --- | --- | --- | --- | --- | --- | --- |
| 5.41 | 74.7 | 2.5 | 39 | 760 | 1.92 | 102 | 36 | – | – | – | – | – | – | CN1CCN(c2ccc(OC(F)(F)F)c(Nc3nccc(-c4cc(C(N)=O)cn4C)n3)c2)CC1.O=C(O)C(F)(F)F |
| – | – | – | – | – | – | – | – | 817 | > 10 | > 10 | > 10 | > 10 | 0.176 | CN1CCN(c2ccc(OC(F)(F)F)c(Nc3nccc(-c4cc5c(n4C)CCN(C(=O)OC(C)(C)C)C5=O)n3)c2)CC1 |
| – | – | – | – | – | – | – | – | 272 | > 10 | > 10 | > 10 | > 10 | 6.69 | CN1CCN(c2ccc(OC(F)(F)F)c(Nc3nccc(-c4cc(C(N)=O)cn4CCOC4CCCCO4)n3)c2)CC1 (stereo not given) |
